This passage reports IC50, inhibition and MIC results from ChEMBL document CHEMBL1944564, “Discovery of a novel and potent class of F. tularensis enoyl-reductase (FabI) inhibitors by molecular shape and electrostatic matching” (J Med Chem, 2012).

Values after ≈ are worked out from the molar mass of the structure shown. A value given as a limit tells only on which side of the number the result lay.

The nature of test [1]: Inhibition of N-terminus His-tagged Francisella tularensis subsp. Tularensis Schu4 […] expressed in Escherichia coli […] cells assessed as conversion of crotonyl-CoA and NADH to butyryl-CoA and NAD+ preincubated for 30 mins by measured fluorescence analysis. Details: species or system Francisella tularensis subsp. tularensis SCHU S4. In short, it runs like this:
(§1)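 Recombinant N-terminal His-tagged F. tularensis FabI, expressed in E. coli BL21(DE3) and purified by Ni-affinity and size exclusion to >98%, was used at 0.2 μM. Inhibitor in DMSO was preincubated 30 min, then 200 μM crotonyl-CoA was added. The rate of decrease in NADH fluorescence (ex 340/em 450 nm) gave % inhibition versus a DMSO control.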

Test [2] deals with DL21 (DE3). Briefly: Inhibition of N-terminus His-tagged Francisella tularensis subsp. Tularensis Schu4 […] expressed in Escherichia coli […] cells assessed as conversion of crotonyl-CoA and NADH to butyryl-CoA and NAD+ preincubated at 100 uM for 30 mins by fluorescence analysis. The note with it: Francisella tularensis subsp. tularensis SCHU S4. In short, it runs like this:
as §1

Test [3] has as its system Staphylococcus aureus. The test can be described thus: Antibacterial activity against methicillin-resistant Staphylococcus aureus after overnight incubation. Type of test: functional. In a few lines: (§2)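 Broth microdilution in LB with 2-fold serial dilutions of compound and ciprofloxacin as control.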
Test [4] concerns Bacillus anthracis. The test can be described thus: Antibacterial activity against Bacillus anthracis after overnight incubation. It counts as functional.
Test [5] relates to Yersinia pestis. The test can be described thus: Antibacterial activity against Yersinia pestis after overnight incubation. It counts as functional.
Test [6] concerns Francisella tularensis. The test can be described thus: Antibacterial activity against Francisella tularensis after overnight incubation. Type of test: functional.
In test [7] the test system is Staphylococcus aureus. Briefly: Antibacterial activity against Staphylococcus aureus after overnight incubation. Type of test: functional. In a few lines:
as §2

In test [8] the test system is Escherichia coli. The test can be described thus: Antibacterial activity against Escherichia coli BW251113 harboring TolC deletion mutation after overnight incubation. Type of test: functional.
The subject of test [9] is Escherichia coli. Briefly: Antibacterial activity against Escherichia coli BW251113 after overnight incubation. Type of test: functional. In a few lines:
as §2

A word on the IC50: it is the concentration that inhibits the measured activity by half. One may read the inhibition as the drop in the measured response relative to a control, in per cent. With `Clc1ccc(Cn2cnc3ccccc32)cc1`, the IC50 in test [1] amounted to 27 µM. Besides, in [2], the inhibition worked out at 70%.
For orientation: MIC means the lowest concentration that inhibits growth of the organism. Consider `Clc1ccc(Cn2cnc3ccccc32)cc1Cl`, for which the MIC was found to be 50 µg/mL (≈ 180 µM) in test [3]; 50 µg/mL (≈ 180 µM) in test [4]; 25 µg/mL (≈ 90.2 µM) in test [5]; 17.2 µg/mL (≈ 62.1 µM) in test [6]; 50 µg/mL (≈ 180 µM) in test [7]; 25 µg/mL (≈ 90.2 µM) in test [8]. In test [9], this compound displayed an MIC of over 200 µg/mL. Moreover, the IC50 in [1] worked out at 4.7 µM.
Take `Brc1ccc(Cn2cnc3ccccc32)cc1`: the IC50 in [1] stood at 27.4 µM.
In the case of `O=C(NC(=O)c1cc(-c2ccc(Cl)cc2)oc1C(F)(F)F)c1ccccc1O`, the inhibition in [2] was 39%.
Consider `Cc1cc2ncn(Cc3ccc(Cl)c(Cl)c3)c2cc1C`, for which the MIC in test [3] is 50 µg/mL (≈ 164 µM); in test [4], 9.4 µg/mL (≈ 30.8 µM); in test [5], at least 50 µg/mL; in test [6] it was 7.8 µg/mL (≈ 25.6 µM); in test [7] it was 25 µg/mL (≈ 81.9 µM); in test [8], 6.25 µg/mL (≈ 20.5 µM). Moreover, the MIC in test [9] is over 200 µg/mL. Also, the IC50 in test [1] stood at 0.3 µM.
For `COc1ccc(Cn2cnc3ccccc32)cc1`, in test [1], the IC50 was determined as 38 µM.
In the case of `Cc1cc2ncn(C(=O)c3cccc(Cl)c3)c2cc1C`, in [1], the IC50 was over 100 µM.
As for `Cc1nc2ccccc2n1Cc1ccc(Cl)c(Cl)c1`, the MIC in test [4] is 25 µg/mL (≈ 85.9 µM); in test [5], at least 50 µg/mL; in test [6] it was 9.4 µg/mL (≈ 32.3 µM); in test [7] it was 50 µg/mL (≈ 172 µM); in [8], 25 µg/mL (≈ 85.9 µM); in [9], 50 µg/mL (≈ 172 µM). In addition, the concentration for half-maximal inhibition (IC50) in test [1] came out at 3.2 µM.
With `O=C(c1ccc(Cl)cc1)n1cnc2ccccc21`, the IC50 in [1] is over 100 µM.
Consider `Cc1cc2ncn(Cc3ccc(Cl)cc3Cl)c2cc1C`, for which the MIC was 38 µg/mL (≈ 125 µM) in test [3]; over 38 µg/mL in [4]; over 38 µg/mL in test [5]; 4.3 µg/mL (≈ 14.1 µM) in test [6]; 38 µg/mL (≈ 125 µM) in [7]; 19 µg/mL (≈ 62.3 µM) in test [8]. The MIC in test [9] is over 200 µg/mL. Besides, the IC50 in test [1] turned out to be 0.7 µM.
For `Nc1nc2ccccc2n1Cc1ccc(Cl)cc1`, the IC50 in test [1] was over 100 µM.
As to `Nc1ncc(Cc2ccc(Cl)cc2)s1`, the IC50 in [1] came out at 63 µM. In test [2], the inhibition was found to be 49%.
Turning to `Cc1ccc(Cn2cnc3ccccc32)cc1`, the IC50 in [1] turned out to be 90 µM.
`Clc1ccc(Cn2cnc3ccccc32)c(Cl)c1`: the IC50 in test [1] was determined as 22 µM.
Take `Cc1cc2ncn(Cc3ccc(Cl)cc3)c2cc1C`: the MIC in test [4] was over 50 µg/mL; in [5], over 50 µg/mL; in test [6], 15.6 µg/mL (≈ 57.6 µM); in [7], over 50 µg/mL; in test [8] it was 12.5 µg/mL (≈ 46.2 µM); in [9], over 50 µg/mL. Moreover, the IC50 in test [1] stood at 0.3 µM.
On to `Clc1cccc(Cn2cnc3ccccc32)c1`, for which, in test [1], the IC50 is 85 µM.
`Fc1ccc(Cn2cnc3ccccc32)cc1`: the concentration for half-maximal inhibition (IC50) in test [1] was over 100 µM.
With `c1ccc(Cn2cnc3ccccc32)cc1`, the IC50 in test [1] is over 100 µM.
